Assay [1] addresses T1, Beta-lactamase 1 (Bacillus cereus) (UniProt P00809).
T1 sequence (whole entry): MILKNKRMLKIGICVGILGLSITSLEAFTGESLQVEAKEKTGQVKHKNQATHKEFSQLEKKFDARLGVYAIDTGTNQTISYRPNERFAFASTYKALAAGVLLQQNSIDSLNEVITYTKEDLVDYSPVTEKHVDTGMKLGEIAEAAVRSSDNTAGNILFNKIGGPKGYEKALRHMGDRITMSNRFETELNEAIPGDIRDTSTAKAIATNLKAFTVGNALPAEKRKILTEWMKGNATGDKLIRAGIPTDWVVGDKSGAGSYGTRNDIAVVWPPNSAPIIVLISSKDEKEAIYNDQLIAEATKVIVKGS
The assay is described as follows: Inhibitory activity at beta-lactamase I from Bacillus cereus expressed as percent inhibition of beta-lactam hydrolysis at a concentration of 10.0 umol/L. The method, boiled down:
(§1)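 B. cereus beta-lactamase I was preincubated with inhibitor (range 1–100) for 20 min at 25 °C in microtitre plates. Chromogenic substrate nitrocefin was then added, followed by a further 60 min incubation. Hydrolysis was monitored spectrophotometrically at 490 nm, and the reduction in nitrocefin hydrolysis was expressed as % enzyme inhibition.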

Another assay addresses Beta-lactamase TEM (Escherichia coli, UniProt P62593). The assay is described as follows: The compound was tested for its inhibitory activity towards Class A TEM-1 beta-lactamase from Escherichia coli at 0.3 umol.
For the next assay, the target named is Beta-lactamase class C (Enterobacter cloacae, UniProt Q59401). Nature of the assay: The compound was tested for its inhibitory activity towards Class C beta-lactamase from Enterobacter cloacae 908R at 0.8 umol concentration. Format: single protein.
Chain of Beta-lactamase class C (Q59401 whole entry): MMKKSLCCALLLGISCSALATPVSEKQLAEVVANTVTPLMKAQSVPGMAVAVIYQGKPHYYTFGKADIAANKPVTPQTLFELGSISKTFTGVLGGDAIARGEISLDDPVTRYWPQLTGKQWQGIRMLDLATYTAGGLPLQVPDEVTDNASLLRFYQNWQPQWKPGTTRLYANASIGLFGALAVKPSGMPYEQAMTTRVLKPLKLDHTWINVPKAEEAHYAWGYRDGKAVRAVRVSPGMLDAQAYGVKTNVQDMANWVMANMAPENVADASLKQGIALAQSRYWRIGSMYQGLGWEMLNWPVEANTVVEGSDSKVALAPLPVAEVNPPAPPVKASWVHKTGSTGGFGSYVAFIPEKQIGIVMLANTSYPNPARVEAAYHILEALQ
The target of assay [2] is T1, Beta-lactamase 1 (Bacillus cereus). The assay is described as follows: Inhibitory activity at beta-lactamase I from Bacillus cereus expressed as percent inhibition of beta-lactam hydrolysis at a concentration of 1.0 umol/L. An outline of the steps: as §1
Assay [3] has the same target. Nature of the assay: Inhibitory activity at beta-lactamase I from Bacillus cereus expressed as percent inhibition of beta-lactam hydrolysis at a concentration of 100.0 umol/L. An outline of the steps:
as §1

The target is the same in assay [4]. Nature of the assay: Inhibitory activity at beta-lactamase I from Bacillus cereus expressed as percent inhibition of beta-lactam hydrolysis at a concentration of 100.0 umol/L; The inhibitory activity at lower concentrations was not determined. The method, boiled down:
as §1

Chain of Beta-lactamase TEM (P62593 whole entry): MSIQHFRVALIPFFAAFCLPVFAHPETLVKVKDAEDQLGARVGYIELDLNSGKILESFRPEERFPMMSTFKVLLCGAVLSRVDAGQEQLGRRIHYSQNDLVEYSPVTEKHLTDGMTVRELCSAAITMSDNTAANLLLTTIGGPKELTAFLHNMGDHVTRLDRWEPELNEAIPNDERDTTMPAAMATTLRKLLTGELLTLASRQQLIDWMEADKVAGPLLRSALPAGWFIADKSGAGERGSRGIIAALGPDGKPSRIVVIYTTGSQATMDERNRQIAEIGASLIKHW

Consider `C/C=C1/C(=O)N2C(C(=O)O)=C3CCCCC3[C@@H]12` (some centres undefined), for which the values for the inhibition in assay [1], in assay [2] and in assay [3] were 14%, -1% and 61%, respectively. The figures for the IC50 on Beta-lactamase TEM (read-out: IC50) and at Beta-lactamase class C were 39 µM and 3 µM, respectively.
`C/C=C1/C(=O)N2C(C(=O)[O-])=C3CCCCC3[C@H]12.[Na+]` (some centres undefined): the inhibition in assay [4] stood at 23%. For the same compound, the IC50 against Beta-lactamase TEM was found to be 120 uM l-1; on Beta-lactamase class C it was 1.8 µM.
As for `C/C=C1/C(=O)N2C(C(=O)O)=C3CCSCC3[C@@H]12` (some centres undefined), the inhibition is 19% in assay [1], 6% in assay [2] and 60% in assay [3]. The IC50 on Beta-lactamase TEM (read-out: IC50) is 32 µM; against Beta-lactamase class C, 5 µM.
For the compound `C[C@@H](O)[C@H]1C(=O)N2C(C(=O)O)=C3CCCCC3[C@@H]12` (some centres undefined), the inhibition in assay [4] stood at 3%.
With `C/C=C1/C(=O)N2C(C(=O)O)=C3CCSCC3[C@H]12` (some centres undefined), the inhibition in assay [4] was 38%. Besides, the IC50 on Beta-lactamase TEM (read-out: IC50) is 100 µM; against Beta-lactamase class C it was 4.2 µM.
As to `C[C@@H](O)[C@H]1C(=O)N2C(C(=O)O)=C3CCCCC3[C@H]12` (some centres undefined), the inhibition in assay [4] amounted to 5%.
For `CC1(C)[C@H](C(=O)O)N2C(=O)C[C@H]2S1(=O)=O`, the inhibition stood at 40% in assay [1], 2% in assay [2] and 77% in assay [3].
Turning to `O=C(O)[C@H]1/C(=C/CO)O[C@@H]2CC(=O)N21`, the inhibition in assay [1] was found to be 33%; in assay [2], 9%; in assay [3] it was 78%.

The values above are taken from ChEMBL document CHEMBL1135255, “Design, synthesis and bioactivity evaluation of tribactam beta lactamase inhibitors” (Bioorg Med Chem Lett, 2002).
